Measurements as given in ChEMBL document CHEMBL1145014, “8-Aza-immucillins as transition-state analogue inhibitors of purine nucleoside phosphorylase and nucleoside hydrolases” (J Med Chem, 2003).

Experiments:
[1] = Inhibitory activity of compound against […] inosine-adenosine-guanosine nucleoside hydrolase (IAG-NH) from Trypanosoma brucei
Procedure, shortened: (§1)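 Values are inhibition constants (Ki) against the nucleoside hydrolases: nonspecific inosine-uridine NH from *Crithidia fasciculata* and purine-specific inosine-adenosine-guanosine NH from *Trypanosoma brucei brucei*.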

[2] = Inhibitory activity of compound against inosine-uridine nucleoside hydrolase (IU-NH) from crithidia fasciculata; procedure, shortened: as §1
[3] = molecular target: T1, Purine nucleoside phosphorylase (Bos taurus, UniProt P55859); test: Inhibitory activity of compound against bovine purine nucleoside phosphorylase (PNP)
T1 sequence (P55859 whole entry): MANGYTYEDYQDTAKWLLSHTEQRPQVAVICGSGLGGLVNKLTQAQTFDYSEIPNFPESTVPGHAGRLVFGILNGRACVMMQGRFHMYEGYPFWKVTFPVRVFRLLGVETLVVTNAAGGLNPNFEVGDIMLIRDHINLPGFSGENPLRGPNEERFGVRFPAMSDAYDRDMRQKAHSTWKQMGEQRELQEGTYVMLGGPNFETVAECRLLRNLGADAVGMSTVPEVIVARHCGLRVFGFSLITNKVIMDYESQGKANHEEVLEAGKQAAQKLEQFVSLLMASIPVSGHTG

[4] = molecular target: T2, Purine nucleoside phosphorylase (Homo sapiens) (UniProt P00491)
T2 sequence (whole entry): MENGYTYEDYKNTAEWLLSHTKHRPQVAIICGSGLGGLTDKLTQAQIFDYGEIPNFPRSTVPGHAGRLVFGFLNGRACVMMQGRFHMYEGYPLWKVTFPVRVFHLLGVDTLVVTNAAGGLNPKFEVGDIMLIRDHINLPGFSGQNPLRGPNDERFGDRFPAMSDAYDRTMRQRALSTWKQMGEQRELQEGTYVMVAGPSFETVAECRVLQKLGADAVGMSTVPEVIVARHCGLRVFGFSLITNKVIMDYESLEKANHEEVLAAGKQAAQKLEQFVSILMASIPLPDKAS

[5] = molecular target: T3, Purine nucleoside phosphorylase (Bos taurus) (UniProt P55859)
T3 sequence (whole entry): T1 sequence (P55859 whole entry)

[6] = molecular target: T4, Purine nucleoside phosphorylase (Homo sapiens, UniProt P00491); test: Inhibitory activity of compound against human purine nucleoside phosphorylase (PNP)
T4 sequence (P00491 whole entry): T2 sequence (whole entry)

SMILES	Ki [1]	Ki [2]	Ki [3]	K6 [4]	K6 [5]	Ki [6]
O=c1[nH]cnc2c([C@@H]3N[C@H](CO)[C@@H](O)[C@H]3O)c[nH]c12 [FORODESINE]	24 nM	42 nM	0.023 nM	0.0015 s⁻¹	4e-05 s⁻¹	–
Nc1nc2c([C@@H]3N[C@H](CO)[C@@H](O)[C@H]3O)c[nH]c2c(=O)[nH]1	–	–	0.03 nM	0.0015 s⁻¹	0.00019 s⁻¹	0.029 nM
Nc1[nH]cnc2c(C3N[C@H](CO)[C@H](O)[C@@H]3O)cnc1-2 (stereo partly specified)	0.9 nM	7.2 nM	–	–	–	–
Nc1ncnc2c(C3N[C@H](CO)[C@H](O)[C@@H]3O)n[nH]c12 (stereo partly specified)	14000 nM	150 nM	–	–	–	–
NC(=O)c1[nH]nc(C2N[C@H](CO)[C@H](O)[C@@H]2O)c1N (stereo partly specified)	3700 nM	4800 nM	0.06 nM	–	0.019 s⁻¹	0.096 nM
NC(=O)c1[nH]cc(C2N[C@H](CO)[C@H](O)[C@@H]2O)c1N (stereo partly specified)	23 nM	3 nM	–	–	–	–
OC[C@H]1N[C@@H](c2n[nH]c3c(O)ncnc23)[C@H](O)[C@@H]1O	13900 nM	1600 nM	0.042 nM	0.013 s⁻¹	0.021 s⁻¹	0.104 nM
